# Compound activity (PubChem BioAssay)
# Sampled rows, rich in hits. Any-hit rate of the full collection: about 2.3%.
# PRMT1 inh – PRMT1 (human) inhibition, primary screen; Q99873; inhibition, % at 2.79 µM; 1.3% of 370,000 active; recombinant PRMT1, activity-based probe fluorescence polarization;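 active = inhibition above about 21% made by adding two undisclosed values, limit read from the data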
# Target sequence (Q99873 whole entry, looked up): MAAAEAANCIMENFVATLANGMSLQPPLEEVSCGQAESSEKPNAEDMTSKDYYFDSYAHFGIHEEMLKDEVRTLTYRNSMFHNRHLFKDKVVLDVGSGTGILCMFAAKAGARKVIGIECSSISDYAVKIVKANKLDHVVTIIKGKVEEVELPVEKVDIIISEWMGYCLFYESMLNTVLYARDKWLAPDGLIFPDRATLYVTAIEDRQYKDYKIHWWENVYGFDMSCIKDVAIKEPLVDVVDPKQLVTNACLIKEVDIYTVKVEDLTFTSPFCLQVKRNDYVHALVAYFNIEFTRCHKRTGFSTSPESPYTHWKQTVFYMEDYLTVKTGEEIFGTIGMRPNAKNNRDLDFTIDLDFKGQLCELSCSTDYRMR
# PAD4 FP inh – PAD4 (human) enzyme inhibition. recombinant PAD4, RCA probe fluorescence polarization. Q9UM07. inhibition, % at 6.36 µM. 0.41% of 330,000 active. AID 485272;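 active = percent inhibition above a cutoff equal to the mean of all tested compounds plus 3 SD, cut at about 15% in these data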;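 note: 0% = PAD4 with RCA probe and DMSO and 100% = probe without PAD4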
# Fam108B inh – blocks mouse Fam108B hydrolase in RBBP9 counter-screen | recombinant Fam108B, FP-Rh probe fluorescence polarization | inhibition, % at 9.51 µM | 0.33% of 300,000 active;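 active = inhibition above the screen mean inhibition plus 3 SD, computed separately per campaign, cut at about 18% in these data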;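 note: inhibitors lower polarization as less probe binds the enzyme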
# GSTO1 inh – blocks human GSTO1 in RBBP9 counter-screen | recombinant GSTO1, activity-based probe fluorescence polarization | P78417 | inhibition, % at 5.96 µM | 1.1% of 300,000 active | AID 1974;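 active = inhibition above the campaign mean inhibition plus 3 SD, cut at about 35% in these data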;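 note: 0% = GSTO1-1 with DMSO and 100% = wells lacking GSTO1-1 enzyme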
# Target sequence (P78417 whole entry, looked up): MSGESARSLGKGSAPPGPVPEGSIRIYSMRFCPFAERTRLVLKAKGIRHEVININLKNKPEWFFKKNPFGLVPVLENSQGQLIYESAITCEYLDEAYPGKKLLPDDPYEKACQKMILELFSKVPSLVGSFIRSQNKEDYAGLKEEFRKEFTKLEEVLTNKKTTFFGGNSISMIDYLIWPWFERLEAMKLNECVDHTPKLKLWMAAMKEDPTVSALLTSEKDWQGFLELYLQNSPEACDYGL
# PME-1 inh – blocks human protein phosphatase methylesterase 1. recombinant PME-1, FP-Rh probe fluorescence polarization. AID 2130. inhibition, % at 5.9 µM. 0.53% of 320,000 active. Q9Y570;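 active = inhibition above the campaign mean of all compounds plus 3 SD, cut at about 26% in these data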;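 note: competitive labeling of PME-1 active site by serine hydrolase directed probe; 0% = PME-1 with DMSO and 100% = wells lacking PME-1 enzyme; inhibitors block probe labeling so polarization falls and inhibition rises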
# RBBP9 inh – blocks human serine hydrolase RBBP9 | O75884 | recombinant RBBP9, FP-Rh probe fluorescence polarization | inhibition, % at 7.94 µM | 0.2% of 220,000 active | AID 1515;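 active = inhibition above the campaign mean of all tested compounds plus 3 SD, cut at about 14% in these data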;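 note: plate controls were DMSO wells with RBBP9 for no effect and wells lacking RBBP9 protein for full effect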
#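 Measured by: FP readout at 525/598 nm; material: recombinant human RBBP9; also added: Serine-hydrolase probe FP-Rh, 375 nM pre-mixing; medium: Tris buffer pH 8.0, NaCl, Pluronic; replication: one well per compound; doses: one concentration, 7.94 µM nominal, 0.794% DMSO; timing: preincubation 30 min plus labeling 45 min at 25 °C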
# * = called active by the depositor; nt = no result given.
SMILES,PRMT1 inh,PAD4 FP inh,Fam108B inh,GSTO1 inh,PME-1 inh,RBBP9 inh
O=C(CCNC(=O)c1ccc(Br)cc1)NCc1ccccn1,1.6,-5.0,2.8,5.6,-1.4,nt
Cc1ccccc1-c1nnc(SCCOc2ccc3c(C)cc(=O)oc3c2)o1,0.0,-0.6,0.2,35.9*,1.3,-1.8
CNc1cccnc1C=NNC(N)=S,24.2*,nt,nt,nt,nt,nt
COc1cccc(COc2nc3c(c(=O)n(C)c(=O)n3C)n2C)c1,-1.6,0.9,-1.1,35.6*,-6.5,-0.3
S=c1[nH]nc(-c2ccccc2)n1/N=C/c1ccc(Cl)cc1,21.6*,nt,nt,nt,nt,nt
O=C(NNC(=O)c1cc(-c2ccco2)nc2ccccc12)c1ccccc1,13.1,-11.1,-10.8,5.1,-7.3,-3.0
O=C(c1ccccc1)N1CCC(c2nc3c(nnn3Cc3ccccc3Cl)c(=O)[nH]2)CC1,-1.4,-0.4,6.2,4.0,20.8,-11.9
NC1=CC(=O)c2cccc3cccc1c23,nt,14.9*,13.3,24.4,16.6,-2.0
Cc1ccc(S(=O)(=O)CNC(=S)c2cccc(Cl)c2)cc1,8.1,1.8,-2.0,37.5*,-6.3,5.4
CCOc1cc(/C=N/NC(=O)c2cccc([N+](=O)[O-])c2)ccc1OS(=O)(=O)c1ccccc1,1.9,-1.8,9.1,-48.0,41.4*,-14.2
O=C(CCN1CCCCC1)Nn1c(=S)[nH]c2ccccc2c1=O,24.2*,-2.2,2.0,-0.5,5.0,0.7
CC(=O)c1c(N2CCCC2)nc(=S)n(-c2ccccc2)c1C,14.2,-1.3,6.2,14.2,1.0,0.5
Cc1ccc(NC(=S)N(CCN(C)C)Cc2cccs2)c(C)c1,21.9*,0.5,0.1,13.7,2.5,-2.5
Cc1nn(-c2cc(N3CCCCC3)ccc2N)c(=O)c2ccccc12,0.4,1.9,1.0,7.7,-3.0,-1.7
CC(C)=CCc1cc2c(=O)c3c(O)c4c(cc3oc2c(O)c1O)OC(C)C4(C)C (centres undefined),nt,0.2,-2.5,12.5,29.7*,nt
COc1ccc(N2CCN(C(=O)Cc3cccs3)CC2)cc1,2.2,1.3,-4.2,-0.7,0.6,3.3
O=C(/C=C/c1ccc(O)c(O)c1)OC(Cc1ccc(O)c(O)c1)C(=O)O (centres undefined),19.7,4.8,0.8,55.0*,-9.8,nt
COC(=O)c1ccc(NC(=S)NC(=O)c2c(-c3ccccc3)noc2C)cc1,-4.6,-2.7,2.4,4.0,7.7,-8.3
Cc1ccccc1OCC(=O)OCC(=O)N1CCc2ccccc21,2.5,nt,nt,nt,nt,nt
O=C(CSc1nnc(-c2ccccc2)o1)NC1CCCCC1,1.7,3.8,-1.9,-0.5,2.6,-6.0
N#CC1=C2SCN(Cc3ccco3)CN2C(=O)CC1c1ccccc1F (centres undefined),nt,-0.5,-1.3,1.4,0.8,-8.8
Fc1ccc(CSc2nnc(-c3cccnc3)n2Cc2ccco2)cc1,5.1,-1.9,-0.7,0.8,5.6,-5.6
NS(=O)(=O)c1ccc(-c2ccc(/C=C3\C(=O)Nc4ccccc43)o2)cc1,nt,-1.6,-2.0,3.1,4.3,nt
Cc1c(C(=O)O)sc2nc(-c3cccs3)cc(C(F)(F)F)c12,1.0,0.5,-5.4,-9.0,4.0,nt
Cc1ccc(N(C)c2nc(N)nc(N)c2N=O)cc1,173.0*,nt,nt,nt,nt,nt
SMILES,PRMT1 inh,PAD4 FP inh,Fam108B inh,GSTO1 inh,PME-1 inh,RBBP9 inh
O=C(O)Cn1cc(/C=c2/sc3nc4ccccc4n3c2=O)c2ccccc21,1.6,-4.9,9.2,-15.4,31.5*,3.2
C[C@H](N)C(=O)N1CCC(C(=O)N[C@@H](Cc2ccccc2)C(=O)Nc2ccc(F)cc2)CC1,-3.7,-5.8,1.3,-2.6,5.6,nt
CC(=O)N1CCN(c2ccc(NC(=S)NC(=O)COc3ccc(C(C)(C)C)cc3)cc2)CC1,2.2,-0.1,0.2,-1.1,39.9*,4.2
C/C=C/C=C/C(=O)N1CC2(CC(c3cccc(NC(=O)CCCCC)c3)=NO2)C[C@H]1C(N)=O (some centres undefined),21.2*,-3.8,-5.9,2.7,-1.7,nt
Cc1ccc(/C=C/C(=O)c2ccccc2)cc1,-5.1,2.7,2.4,-6.8,3.6,-3.9
CN1CCc2c(sc3c2C(=O)NC(c2ccccn2)N3)C1 (centres undefined),26.6*,4.8,-4.9,6.5,-7.2,-1.1
COc1[nH]c(/N=C/c2ccccc2)c(C#N)c1C#N,59.2*,12.7,16.8,35.4*,20.3,0.1
CCOc1ccc(S(=O)(=O)NCc2cccnc2)cc1NC(=O)c1ccccc1,-3.0,nt,nt,nt,nt,nt
O=C1COc2ccc(S(=O)(=O)NCc3ccccc3)cc2N1,2.9,-9.3,-4.9,35.6*,4.0,nt
Cc1ccc(N2C(=O)c3ccccc3C2C(=O)c2cc(C)ccc2O)cc1 (centres undefined),17.4,5.0,-1.2,35.0*,-3.2,-1.6
CN1CCN(NC(=O)CN2C(=O)/C(=C/c3c(Cl)cccc3Cl)SC2=S)CC1,22.1*,-3.2,-24.5,-2.3,-32.7,-0.2
O=[N+]([O-])c1ccccc1N/N=C/c1c[nH]c2ccccc12,1.1,4.8,6.2,0.6,50.1*,-1.5
COC(=O)CCC/C=C1/SCC(NC(=O)c2ccccc2)C1=O (centres undefined),25.6*,-11.1,-8.5,12.4,-7.4,-6.4
COc1ccc(CC(=O)OCc2csc(CC(=O)Nc3ccc(C)cc3)n2)cc1,-2.9,-1.7,nt,nt,nt,nt
COc1ccc(C(=O)NCC(=O)OCc2ccc([N+](=O)[O-])cc2)cc1,-0.8,1.9,3.3,2.1,3.1,6.8
COc1cccc(-c2nc(NC(C)C)c3ccccc3n2)c1O,0.7,-0.6,11.0,6.3,26.1*,8.8
CC(=O)Nc1cccc(C(=O)/C=C/c2ccco2)c1,21.5*,-2.4,-9.2,-5.5,3.5,0.4
COc1ccc(OCC(=O)NNC(=O)c2ccc3c(=O)n4c(nc3c2)CCC4)cc1,2.5,-2.8,-2.7,37.2*,-4.0,nt
N#CCCCN1C(=O)C(=C(C#N)C#N)c2ccccc21,23.6*,-1.0,2.8,13.7,3.0,-8.8
COc1ccc(/C(O)=C2\C(=O)C(=O)N(Cc3ccco3)C2c2cc(OC)ccc2OC)cc1 (centres undefined),0.8,-3.8,-1.2,5.7,3.8,-7.4
CC(C)(C)c1cc(CCC(=O)N2CCNCC2)c(C(C)(C)C)cc1O,2.9,0.3,0.4,-0.3,3.2,2.5
C/C(=C\c1ccc2c(c1)OCO2)C1Nc2cccc3cccc(c23)N1,2.4,-0.4,nt,nt,37.4*,nt
Cc1ccc(NCCc2ccc(C)nc2)cc1,-2.2,0.7,-3.4,-0.9,-7.1,-13.4
COc1cc(CNn2c(C)n[nH]c2=S)cc(Cl)c1OCc1ccccc1,24.4*,-4.6,0.8,2.6,-1.1,-6.2
CC(=O)Nc1ccc(NC(=O)c2cc([N+](=O)[O-])cc([N+](=O)[O-])c2)cc1,-0.6,-3.9,-0.5,1.1,8.3,nt
